Measurements taken from ChEMBL document CHEMBL4765486, “Novel Nonsecosteroidal Vitamin D Receptor Modulator Combined with Gemcitabine Enhances Pancreatic Cancer Therapy through Remodeling of the Tumor Microenvironment” (J Med Chem, 2021).
Calls of active or inactive are those of the source.

Assays:
LTC-14 [1] = test: Inhibition of rat LTC-14 cell activation assessed decrease in TGF-beta1 induced Colla1 mRNA expression at 0.5 uM incubated for 24 hrs by q-PCR analysis; format: functional
Summary of the method: (§1)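 Immortalized rat PSC line LTC-14, about 1×10^5 cells per well, was grown 24 h at 37 °C in 5% CO2. Cells then received compound (0.5 μM) plus TGF-β1 for 24 h; TGF-β1 is stated as 0.5 ng/mL in the text and 5 ng/mL in the methods. Col1a1 and Acta2 mRNA were measured by RT-qPCR. Mean ± SD versus TGF-β1 alone.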

[2] = Cytotoxicity against rat LTC-14 cells assessed as reduction in cell proliferation incubated for 24 hrs by MTT assay; format: cell-based; conditions: LTC-14, 24 h
LTC-14 [3] = test: Inhibition of rat LTC-14 cells activation assessed decrease in TGF-beta1 induced Acta2 mRNA expression at 0.5 uM incubated for 24 hrs by q-PCR analysis; format: functional, cell-based; summary of the method: as §1
LTC-14 [4] = test: Inhibition of rat LTC-14 cells activation assessed decrease in TGF-beta1 induced collagen 1 protein expression at 0.5 uM incubated for 24 hrs by Western blot analysis; format: functional, cell-based
Summary of the method: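 LTC-14 cells were treated for 24 h with compound (0.5 μM) plus TGF-β1 (0.5 ng/mL in the text, 5 ng/mL in the methods). Lysates were run on 10% SDS-PAGE, transferred to PVDF and probed with rabbit anti-collagen I, with β-actin as reference. Bands were quantified by densitometry versus TGF-β1 alone.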

[5] = molecular target: T1, Vitamin D3 receptor (Homo sapiens) (UniProt P11473); test: Binding affinity to VDR (unknown origin) at 1 uM by fluorescence polarization assay relative to calcipotriol
T1 sequence (whole entry): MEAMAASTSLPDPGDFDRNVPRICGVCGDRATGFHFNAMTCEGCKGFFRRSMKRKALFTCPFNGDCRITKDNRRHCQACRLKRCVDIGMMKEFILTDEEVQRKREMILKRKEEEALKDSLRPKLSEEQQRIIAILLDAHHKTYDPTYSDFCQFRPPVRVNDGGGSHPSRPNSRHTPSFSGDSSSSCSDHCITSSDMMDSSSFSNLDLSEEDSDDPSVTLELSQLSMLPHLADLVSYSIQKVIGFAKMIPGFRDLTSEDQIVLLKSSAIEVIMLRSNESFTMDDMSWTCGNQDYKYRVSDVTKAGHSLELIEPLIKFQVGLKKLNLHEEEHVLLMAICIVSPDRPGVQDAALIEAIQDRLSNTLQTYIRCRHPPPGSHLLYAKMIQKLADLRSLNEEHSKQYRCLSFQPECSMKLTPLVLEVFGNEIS
Summary of the method: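 PolarScreen VDR competitor fluorescence polarization assay with compounds at 1 μM in triplicate. Read-out used 535 nm excitation and 590 nm emission filters.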

Row | Compound | inhibition (LTC-14 [1]) | IC50 [2] [µM] | inhibition (LTC-14 [3]) | inhibition (LTC-14 [4]) | RBA ([5]; filed as agonist) [%] | RBA [5]
1 | CCn1cc(C(CC)(CC)c2ccc(OCC(C)O)c(C)c2)cc1C(=O)NCC1CCOCC1 (stereo not given) | Active | > 10 | Active | Active | 67 | 
2 | CCN(CC)CCCNC(=O)c1ccc(C(CC)(CC)c2ccc(OCC(O)c3ccccc3)c(C)c2)n1CC (stereo not given) | Active | > 10 | Active | Active | 75 | 
3 | CCN(CC)CCCNC(=O)c1ccc(C(CC)(CC)c2ccc(OCC(O)C3CC3)c(C)c2)n1CC (stereo not given) | Active | > 10 | Active | Active |  | 39%
4 | CCN(CC)CCCNC(=O)c1ccc(C(CC)(CC)c2ccc(OCCCCCC(O)(CC)CC)c(C)c2)n1CC | Active | > 10 | Active | Active |  | 33%
5 | CCN(CC)CCNC(=O)c1cc(C(CC)(CC)c2ccc(OCCCC(O)(CC)CC)c(C)c2)cn1CC | Active | > 10 | Active | Active |  | 31%
6 | CCn1c(C(=O)NCCCN2CCOCC2)ccc1C(CC)(CC)c1ccc(OCCC(C)(C)O)c(C)c1 | Active | > 10 | Active | Active | 63 | 
7 | CCN(CC)CCCNC(=O)c1ccc(C(CC)(CC)c2ccc(OCCCCCC(C)(C)O)c(C)c2)n1CC | Active | > 10 | Active | Active |  | 20%
8 | CCC(O)COc1ccc(C(CC)(CC)c2cc(C(=O)NCCCN(CC)CC)n(CC)c2)cc1C (stereo not given) | Active | > 10 | Active | Active | 64 | 
9 | CCN(CC)CCNC(=O)c1cc(C(CC)(CC)c2ccc(OCC(C)O)c(C)c2)cn1CC (stereo not given) | Active | > 10 | Active | Active |  | inactive
10 | CCN(CC)CCCNC(=O)c1cc(C(CC)(CC)c2ccc(OCCCC(C)(C)O)c(C)c2)cn1CC | Active | > 10 | Active | Active |  | 24%
11 | CCN(CC)CCCNC(=O)c1cc(C(CC)(CC)c2ccc(OCCCCC(C)(C)O)c(C)c2)cn1CC | Active | > 10 | Active | Active |  | 33%
12 | CCCC(O)(CCC)CCCCOc1ccc(C(CC)(CC)c2ccc(C(=O)NCCCN(CC)CC)n2CC)cc1C | Active | > 10 | Active | Active | 64 | 
13 | CCN(CC)CCCNC(=O)c1ccc(C(CC)(CC)c2ccc(OCCCC(O)(CC)CC)c(C)c2)n1CC | Active | > 10 | Active | Active |  | 23%
14 | CCN(CC)CCNC(=O)c1cc(C(CC)(CC)c2ccc(OCCC(O)(CC)CC)c(C)c2)cn1CC | Active | > 10 | Active | Active | 80 | 
15 | CCN(CC)CCNC(=O)c1cc(C(CC)(CC)c2ccc(OCCCCC(O)(CC)CC)c(C)c2)cn1CC | Active | > 10 | Active | Active | 41 | 
16 | CCN(CC)CCNC(=O)c1ccc(C(CC)(CC)c2ccc(OCCCCC(O)(CC)CC)c(C)c2)n1CC | Active | > 10 | Active | Active | 71 | 

Row | Compound | inhibition (LTC-14 [1]) | IC50 [2] [µM] | inhibition (LTC-14 [3]) | inhibition (LTC-14 [4]) | RBA ([5]; filed as agonist) [%] | RBA [5]
17 | CCN(CC)CCCNC(=O)c1ccc(C(CC)(CC)c2ccc(OCCCCC(O)(CC)CC)c(C)c2)n1CC | Active | > 10 | Active | Active |  | inactive
18 | CCN(CC)CCCNC(=O)c1cc(C(CC)(CC)c2ccc(OCC(O)C3CC3)c(C)c2)cn1CC (stereo not given) | Active | > 10 | Active | Active | 40 | 
19 | CCC(O)COc1ccc(C(CC)(CC)c2ccc(C(=O)NCCCN(CC)CC)n2CC)cc1C (stereo not given) | Active | > 10 | Active | Active |  | 28%
20 | CCN(CC)CCCNC(=O)c1ccc(C(CC)(CC)c2ccc(OCCCCC(C)(C)O)c(C)c2)n1CC | Active | > 10 | Active | Active |  | 26%
21 | CCN(CC)CCCNC(=O)c1cc(C(CC)(CC)c2ccc(OCCCCCC(O)(CC)CC)c(C)c2)cn1CC | Active | > 10 | Active | Active |  | 32%
22 | CCN(CC)CCCNC(=O)c1cc(C(CC)(CC)c2ccc(OCCCCCC(C)(C)O)c(C)c2)cn1CC | Active | > 10 | Active | Active |  | inactive
23 | CCn1cc(C(CC)(CC)c2ccc(OCC(C)O)c(C)c2)cc1C(=O)NCCCN1CCN(C)CC1 (stereo not given) | Active | > 10 | Active | Active | 62 | 
24 | CCN(CC)CCCNC(=O)c1cc(C(CC)(CC)c2ccc(OCCCC(O)(CC)CC)c(C)c2)cn1CC | Active | > 10 | Active | Active | 46 | 
25 | CCn1c(C(=O)NCCCN2CCN(C)CC2)ccc1C(CC)(CC)c1ccc(OCCC(C)(C)O)c(C)c1 | Active | > 10 | Active | Active | 54 | 
26 | CCN(CC)CCNC(=O)c1ccc(C(CC)(CC)c2ccc(OCCCC(O)(CC)CC)c(C)c2)n1CC | Active | > 10 | Active | Active |  | 38%
27 | CCN(CC)CCCNC(=O)c1cc(C(CC)(CC)c2ccc(OCCC(C)(C)O)c(C)c2)cn1CC | Active | > 10 | Active | Active | 67 | 
28 | CCN(CC)CCCNC(=O)c1ccc(C(CC)(CC)c2ccc(OCCCC(C)(C)O)c(C)c2)n1CC | Active | > 10 | Active | Active |  | 33%
29 | CCn1c(C(=O)NCCN2CCOCC2)ccc1C(CC)(CC)c1ccc(OCCC(C)(C)O)c(C)c1 | Active | > 10 | Active | Active |  | 18%
30 | CCn1cc(C(CC)(CC)c2ccc(OCC(C)O)c(C)c2)cc1C(=O)NCC1CCCO1 (stereo not given) | Active | > 10 | Active | Active | 60 | 
31 | CCN(CC)CCCNC(=O)c1cc(C(CC)(CC)c2ccc(OCC(C)O)c(C)c2)cn1CC (stereo not given) | Active | > 10 | Active | Active | 78 | 
